Results published in ChEMBL document CHEMBL3244044, “Synthesis and antitumor activity of halogen-substituted 4-(3,3-dimethyl-1-triazeno)quinolines” (J Med Chem, 1978).

Tests used:
B16 [1] = experiment: Antitumor activity against mouse B16 cells allografted mouse assessed as host survival at 42 mg/kg, ip qd for 9 days relative to control; assay type: functional; conditions: route intraperitoneal
In short: (§1)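 B16 melanoma-bearing mice given drug ip once daily for 9 days, starting 24 h after tumor implantation. Read-out is average survival in days, expressed as %T/C = (average survival of treated mice)/(average survival of control mice) × 100.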

Mus musculus [2] = experiment: Toxicity in mouse B16 cells allografted mouse at 70 mg/kg, ip qd for 9 days; assay type: organism-based; parameters: dose 70 mg/kg, route intraperitoneal; conditions: in vivo, 216 h
In short: (§2)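 Mice bearing B16 melanoma, dosed ip once daily for 9 days from 24 h after tumor implantation. Toxicity is recorded as the average body weight change at the end of drug treatment.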

Mus musculus [3] = experiment: Toxicity in mouse L1210 cells allografted mouse at 70 mg/kg, ip qd for 9 days; assay type: organism-based; parameters: dose 70 mg/kg, route intraperitoneal; conditions: in vivo, 216 h
In short: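 Groups of five to ten mice were inoculated ip with about 10^6 L1210 cells and dosed once daily for 9 consecutive days beginning 24 h post-implantation. Toxicity was taken as the average body weight change at the end of drug treatment.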

L1210 [4] = experiment: Antitumor activity against mouse L1210 cells allografted mouse assessed as host survival at 90 mg/kg, ip qd for 9 days relative to control; assay type: functional; conditions: route intraperitoneal
In short: (§3)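 NCI protocol: groups of five to ten mice inoculated ip with approximately 10^6 P-388 or L1210 cells. Drug given over a range of dose levels starting 24 h after implantation, once daily for 9 consecutive days. Survival expressed as %T/C = (average survival of treated)/(average survival of control) × 100.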

Mus musculus [5] = experiment: Toxicity in mouse B16 cells allografted mouse at 116.7 mg/kg, ip qd for 9 days; assay type: organism-based; parameters: dose 116.7 mg/kg, route intraperitoneal; conditions: in vivo, 216 h; in short: as §2
Mus musculus [6] = experiment: Toxicity in mouse L1210 cells allografted mouse at 90 mg/kg, ip qd for 9 days; assay type: organism-based; parameters: dose 90 mg/kg, route intraperitoneal; conditions: in vivo, 216 h
In short: (§4)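 NCI protocol. Groups of five to ten mice were inoculated intraperitoneally with about 10^6 tumor cells. Drug was given ip once daily for 9 consecutive days, starting 24 h after tumor implantation, over a range of dose levels. Toxicity was read as the average body weight change at the end of drug treatment.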

Mus musculus [7] = experiment: Toxicity in mouse L1210 cells allografted mouse at 80 mg/kg, ip qd for 9 days; assay type: organism-based; parameters: dose 80 mg/kg, route intraperitoneal; conditions: in vivo, 216 h; in short: as §4
Mus musculus [8] = experiment: Toxicity in mouse B16 cells allografted mouse at 42 mg/kg, ip qd for 9 days; assay type: organism-based; parameters: dose 42 mg/kg, route intraperitoneal; conditions: in vivo, 216 h; in short: as §2
Mus musculus [9] = experiment: Toxicity in mouse P388 cells allografted mouse at 70 mg/kg, ip qd for 9 days; assay type: organism-based; parameters: dose 70 mg/kg, route intraperitoneal; conditions: in vivo, 216 h; in short: as §4
B16 [10] = experiment: Antitumor activity against mouse B16 cells allografted mouse assessed as host survival at 116.7 mg/kg, ip qd for 9 days relative to control; assay type: functional; conditions: route intraperitoneal; in short: as §1
P388 [11] = experiment: Antitumor activity against mouse P388 cells allografted mouse assessed as host survival at 90 mg/kg, ip qd for 9 days relative to control; assay type: functional; conditions: route intraperitoneal; in short: as §3
Mus musculus [12] = experiment: Toxicity in mouse P388 cells allografted mouse at 90 mg/kg, ip qd for 9 days; assay type: organism-based; parameters: dose 90 mg/kg, route intraperitoneal; conditions: in vivo, 216 h; in short: as §4
L1210 [13] = experiment: Antitumor activity against mouse L1210 cells allografted mouse assessed as host survival at 80 mg/kg, ip qd for 9 days relative to control; assay type: functional; conditions: route intraperitoneal; in short: as §3
P388 [14] = experiment: Antitumor activity against mouse P388 cells allografted mouse assessed as host survival at 80 mg/kg, ip qd for 9 days relative to control; assay type: functional; conditions: route intraperitoneal; in short: as §3
P388 [15] = experiment: Antitumor activity against mouse P388 cells allografted mouse assessed as host survival at 70 mg/kg, ip qd for 9 days relative to control; assay type: functional; conditions: route intraperitoneal; in short: as §3
B16 [16] = experiment: Antitumor activity against mouse B16 cells allografted mouse assessed as host survival at 70 mg/kg, ip qd for 9 days relative to control; assay type: functional; conditions: route intraperitoneal; in short: as §1
L1210 [17] = experiment: Antitumor activity against mouse L1210 cells allografted mouse assessed as host survival at 70 mg/kg, ip qd for 9 days relative to control; assay type: functional; conditions: route intraperitoneal; in short: as §3
Mus musculus [18] = experiment: Toxicity in mouse P388 cells allografted mouse at 80 mg/kg, ip qd for 9 days; assay type: organism-based; parameters: dose 80 mg/kg, route intraperitoneal; conditions: in vivo, 216 h; in short: as §4
Mus musculus [19] = experiment: Toxicity in mouse B16 cells allografted mouse at 130 mg/kg, ip qd for 9 days; assay type: organism-based; parameters: dose 130 mg/kg, route intraperitoneal; conditions: in vivo, 216 h; in short: as §2
B16 [20] = experiment: Antitumor activity against mouse B16 cells allografted mouse assessed as host survival at 360 mg/kg, ip qd for 9 days relative to control; assay type: functional; conditions: route intraperitoneal; in short: as §1
[21] = Binding affinity to synthetic melanin at 5.8 mg/100 mL after 15 mins by UV-spectroscopic analysis; assay type: physicochemical; conditions: 0.25 h
In short: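 Synthetic melanin was made from DL-Dopa with tyrosinase in 0.1 M phosphate pH 6.6 at 37 °C for 4 h. Melanin suspension (1.1 mg dry weight) was mixed with phosphate buffer (0.05 M, pH 6.4, 5% Me2SO), water, and 1 mL of drug solution (5.8 mg/100 mL). The mixture was shaken 15 min at room temperature and filtered. Unbound drug in the filtrate was measured by UV against a drug-free blank.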

B16 [22] = experiment: Antitumor activity against mouse B16 cells allografted mouse assessed as host survival at 216 mg/kg, ip qd for 9 days relative to control; assay type: functional; conditions: route intraperitoneal; in short: as §1
P388 [23] = experiment: Antitumor activity against mouse P388 cells allografted mouse assessed as host survival at 100 mg/kg, ip qd for 9 days relative to control; assay type: functional; conditions: route intraperitoneal; in short: as §3
L1210 [24] = experiment: Antitumor activity against mouse L1210 cells allografted mouse assessed as host survival at 100 mg/kg, ip qd for 9 days relative to control; assay type: functional; conditions: route intraperitoneal; in short: as §3
B16 [25] = experiment: Antitumor activity against mouse B16 cells allografted mouse assessed as host survival at 130 mg/kg, ip qd for 9 days relative to control; assay type: functional; conditions: route intraperitoneal; in short: as §1
Mus musculus [26] = experiment: Toxicity in mouse B16 cells allografted mouse at 216 mg/kg, ip qd for 9 days; assay type: organism-based; parameters: dose 216 mg/kg, route intraperitoneal; conditions: in vivo, 216 h; in short: as §2
Mus musculus [27] = experiment: Toxicity in mouse B16 cells allografted mouse at 360 mg/kg, ip qd for 9 days; assay type: organism-based; parameters: dose 360 mg/kg, route intraperitoneal; conditions: in vivo, 216 h; in short: as §2

CN(C)/N=N\c1ccnc2c(I)cccc12
Survival (B16 [1]): 20 days | T/C (B16 [1]): 97% | Activity (Mus musculus [2]): -1.5% | Activity (Mus musculus [3]): 7.7% | T/C (L1210 [4]): 139% | Activity (Mus musculus [5]): -4.6% | Activity (Mus musculus [6]): -7% | Activity (Mus musculus [7]): -6.9% | Activity (Mus musculus [8]): -1.3% | Activity (Mus musculus [9]): 8.2% | Survival (B16 [10]): 19.3 days | T/C (B16 [10]): 92% | T/C (P388 [11]): 116% | Activity (Mus musculus [12]): -1.6% | T/C (L1210 [13]): 129% | T/C (P388 [14]): 120% | T/C (P388 [15]): 120% | Survival (B16 [16]): 20.8 days | T/C (B16 [16]): 99% | T/C (L1210 [17]): 127% | Activity (Mus musculus [18]): -2.4%

CN(C)/N=N/c1[nH]cnc1C(N)=O [DACARBAZINE]
Activity (Mus musculus [19]): -2.9% | Survival (B16 [20]): 16 days | T/C (B16 [20]): 76% | Activity [21]: 19.3% | Survival (B16 [22]): 22.8 days | T/C (B16 [22]): 109% | T/C (P388 [23]): 150% | T/C (L1210 [24]): 167% | Survival (B16 [25]): 22 days | T/C (B16 [25]): 105% | Activity (Mus musculus [26]): -3.2% | Activity (Mus musculus [27]): -3%
